One assay deals with Aurora kinase A (Homo sapiens, UniProt O14965, T288D). Put plainly: Inhibition of Aurora kinase A T288D mutant expressed in Escherichia coli BL21 DE3.
The test system of assay [1] is T1, Aurora kinase A (Homo sapiens), O14965 [T288D].
T1 sequence (whole entry): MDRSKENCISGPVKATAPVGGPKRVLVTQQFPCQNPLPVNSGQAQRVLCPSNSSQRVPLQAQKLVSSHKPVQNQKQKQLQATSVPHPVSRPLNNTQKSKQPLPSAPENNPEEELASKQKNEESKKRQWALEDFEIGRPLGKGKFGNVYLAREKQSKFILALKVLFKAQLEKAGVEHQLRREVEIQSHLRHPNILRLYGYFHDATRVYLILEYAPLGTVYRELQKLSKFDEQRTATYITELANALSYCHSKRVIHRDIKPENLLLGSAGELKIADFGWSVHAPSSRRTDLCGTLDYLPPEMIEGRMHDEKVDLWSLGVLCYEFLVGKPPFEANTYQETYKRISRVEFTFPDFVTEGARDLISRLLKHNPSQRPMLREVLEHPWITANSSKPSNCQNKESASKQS
Nature of the assay: Inhibition of Aurora kinase A T288D mutant expressed in Escherichia coli BL21 DE3 at 10 uM.

Assay [2] has as its target Aurora kinase A (Homo sapiens) (UniProt O14965). Nature of the assay: Inhibition of Aurora kinase A Thr288 autophosphorylation in human HCT116 cells by Western blot. It is filed as cell-based. The conditions noted are these: HCT-116. The gist of the method:
(§1)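 HCT-116 cells, 4 × 10^5 per well, were seeded for 24 h and synchronized with 40 ng/mL nocodazole for 16 h. They were then exposed to compound at 0.625–40 µM for 2 h at 37 °C. Cells were lysed in SDS sample buffer (pH 6.8, 2% SDS) at 95 °C for 10 min, and 50 µg was run on SDS-PAGE. Blots were probed for phospho-Aurora A (Thr288) and phospho-histone H3 (Ser10) with HRP detection.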
(In general: In western blotting, separated proteins are transferred to a membrane and probed.)

The target in assay [3] is Aurora kinase B (Homo sapiens) (UniProt Q96GD4). Nature of the assay: Inhibition of Aurora kinase B in human HCT116 cells assessed as reduced phosphorylated histone H3 levels by Western blot. It is filed as cell-based. Particulars: HCT-116. The procedure, abridged: as §1
Aurora kinase B (Homo sapiens), sequence (Q96GD4 whole entry): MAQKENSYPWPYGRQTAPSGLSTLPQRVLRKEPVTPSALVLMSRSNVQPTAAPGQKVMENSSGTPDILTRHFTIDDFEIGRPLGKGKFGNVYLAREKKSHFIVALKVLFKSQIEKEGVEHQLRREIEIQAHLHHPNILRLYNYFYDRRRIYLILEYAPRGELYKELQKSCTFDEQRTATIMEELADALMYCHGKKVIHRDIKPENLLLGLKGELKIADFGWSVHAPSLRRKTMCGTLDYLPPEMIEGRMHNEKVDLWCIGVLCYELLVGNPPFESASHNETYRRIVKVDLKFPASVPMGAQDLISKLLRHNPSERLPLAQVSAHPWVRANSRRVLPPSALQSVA
Assay [4] addresses Tyrosine-protein kinase ABL1 (Homo sapiens) (UniProt P00519). Put plainly: Inhibition of ABL1 at 1 uM relative to control.
For assay [5], the target named is RAC-alpha serine/threonine-protein kinase (Homo sapiens) (UniProt P31749). Put plainly: Inhibition of AKT1 at 1 uM relative to control.
Assay [6] has as its target ALK tyrosine kinase receptor (Homo sapiens) (UniProt Q9UM73). Put plainly: Inhibition of ALK at 1 uM relative to control.
Assay [7] has as its target 5'-AMP-activated protein kinase catalytic subunit alpha-1 (Homo sapiens) (UniProt Q13131). Put plainly: Inhibition of AMPK alpha-1/beta-1/gamma-1 at 1 uM relative to control.
Assay [8] addresses Aurora kinase A (Homo sapiens) (UniProt O14965). Nature of the assay: Inhibition of AURKA at 1 uM relative to control.
Assay [9] deals with Aurora kinase B (Homo sapiens) (UniProt Q96GD4). Nature of the assay: Inhibition of AURKB at 1 uM relative to control.
Assay [10] addresses Aurora kinase C (Homo sapiens) (UniProt Q9UQB9). Put plainly: Inhibition of AURKC at 1 uM relative to control.
For assay [11], the target named is Cyclin-dependent kinase 2 (Homo sapiens) (UniProt P24941). Nature of the assay: Inhibition of CDK2/Cyclin A at 1 uM relative to control.
In assay [12] the target is Serine/threonine-protein kinase Chk1 (Homo sapiens) (UniProt O14757). Nature of the assay: Inhibition of CHK1 at 1 uM relative to control.
In assay [13] the target is Epidermal growth factor receptor (Homo sapiens) (UniProt P00533). Nature of the assay: Inhibition of EGFR at 1 uM relative to control.
The target of assay [14] is Ephrin type-A receptor 1 (Homo sapiens) (UniProt P21709). Put plainly: Inhibition of EPHA1 at 1 uM relative to control.
Assay [15] addresses Receptor tyrosine-protein kinase erbB-2 (Homo sapiens) (UniProt P04626). Nature of the assay: Inhibition of ERBB2 at 1 uM relative to control.
Assay [16] concerns the target Vascular endothelial growth factor receptor 1 (Homo sapiens) (UniProt P17948). Put plainly: Inhibition of FLT1 at 1 uM relative to control.
In assay [17] the target is Receptor-type tyrosine-protein kinase FLT3 (Homo sapiens) (UniProt P36888). Put plainly: Inhibition of FLT3 at 1 uM relative to control.
The target of assay [18] is Serine/threonine-protein kinase mTOR (Homo sapiens) (UniProt P42345). Nature of the assay: Inhibition of FRAP1 at 1 uM relative to control.
Assay [19] has as its target Insulin-like growth factor 1 receptor (Homo sapiens) (UniProt P08069). Put plainly: Inhibition of IGF1R at 1 uM relative to control.
For assay [20], the target named is Inhibitor of nuclear factor kappa-B kinase subunit epsilon (Homo sapiens) (UniProt Q14164). Put plainly: Inhibition of IKK epsilon at 1 uM relative to control.
Inhibitor of nuclear factor kappa-B kinase subunit epsilon (Homo sapiens), sequence (Q14164 whole entry): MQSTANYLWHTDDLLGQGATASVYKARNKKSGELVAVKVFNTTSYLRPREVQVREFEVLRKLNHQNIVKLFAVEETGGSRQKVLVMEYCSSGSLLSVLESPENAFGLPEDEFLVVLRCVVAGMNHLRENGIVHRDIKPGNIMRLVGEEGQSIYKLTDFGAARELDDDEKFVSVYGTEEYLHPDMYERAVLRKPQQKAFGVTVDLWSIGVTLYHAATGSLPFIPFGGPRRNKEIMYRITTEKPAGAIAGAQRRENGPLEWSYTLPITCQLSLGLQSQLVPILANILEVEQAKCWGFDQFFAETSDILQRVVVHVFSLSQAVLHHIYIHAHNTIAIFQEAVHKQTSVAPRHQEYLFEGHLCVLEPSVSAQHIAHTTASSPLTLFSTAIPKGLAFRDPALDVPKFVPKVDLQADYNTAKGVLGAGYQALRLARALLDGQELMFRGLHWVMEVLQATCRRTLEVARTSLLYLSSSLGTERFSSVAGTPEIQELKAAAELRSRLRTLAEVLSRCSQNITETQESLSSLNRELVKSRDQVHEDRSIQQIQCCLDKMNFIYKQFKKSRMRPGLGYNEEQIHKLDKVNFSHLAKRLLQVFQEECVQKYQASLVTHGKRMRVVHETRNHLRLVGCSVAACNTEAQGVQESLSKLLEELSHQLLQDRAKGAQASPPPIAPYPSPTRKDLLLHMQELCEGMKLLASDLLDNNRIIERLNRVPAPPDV
Assay [21] concerns the target Tyrosine-protein kinase JAK2 (Homo sapiens) (UniProt O60674). Put plainly: Inhibition of JAK2 at 1 uM relative to control.
Assay [22] concerns the target Mast/stem cell growth factor receptor Kit (Homo sapiens) (UniProt P10721). Put plainly: Inhibition of KIT at 1 uM relative to control.
Assay [23] addresses Mitogen-activated protein kinase 14 (Homo sapiens) (UniProt Q16539). Nature of the assay: Inhibition of MAPK14 at 1 uM relative to control.
Assay [24] has as its target Hepatocyte growth factor receptor (Homo sapiens) (UniProt P08581). Nature of the assay: Inhibition of cMET at 1 uM relative to control.
Assay [25] concerns the target High affinity nerve growth factor receptor (Homo sapiens) (UniProt P04629). Put plainly: Inhibition of NTRK1 at 1 uM relative to control.
For assay [26], the target named is Serine/threonine-protein kinase PLK1 (Homo sapiens) (UniProt P53350). Nature of the assay: Inhibition of PLK1 at 1 uM relative to control.
Assay [27] has as its system RAF proto-oncogene serine/threonine-protein kinase (Homo sapiens), P04049 [Y340D,Y341D]. Nature of the assay: Inhibition of cRaf Y340D/Y341D mutant at 1 uM relative to control.
Assay [28] concerns the target Proto-oncogene tyrosine-protein kinase receptor Ret (Homo sapiens) (UniProt P07949). Nature of the assay: Inhibition of RET at 1 uM relative to control.
Assay [29] has as its target Proto-oncogene tyrosine-protein kinase Src (Homo sapiens) (UniProt P12931). Put plainly: Inhibition of SRC at 1 uM relative to control.
Assay [30] concerns the target Angiopoietin-1 receptor (Homo sapiens) (UniProt Q02763). Nature of the assay: Inhibition of TEK at 1 uM relative to control.
For assay [31], the target named is Phosphatidylinositol 4,5-bisphosphate 3-kinase catalytic subunit gamma isoform (Homo sapiens) (UniProt P48736). Nature of the assay: Inhibition of PIK3CG at 1 uM relative to control.
Assay [32] concerns the target Glycogen synthase kinase-3 beta (Homo sapiens) (UniProt P49841). Put plainly: Inhibition of GSK3-beta at 1 uM relative to control.
The target of assay [33] is 3-phosphoinositide-dependent protein kinase 1 (Homo sapiens) (UniProt O15530). Nature of the assay: Inhibition of PDK1 at 1 uM relative to control.

Aurora kinase A (Homo sapiens), sequence (O14965 whole entry): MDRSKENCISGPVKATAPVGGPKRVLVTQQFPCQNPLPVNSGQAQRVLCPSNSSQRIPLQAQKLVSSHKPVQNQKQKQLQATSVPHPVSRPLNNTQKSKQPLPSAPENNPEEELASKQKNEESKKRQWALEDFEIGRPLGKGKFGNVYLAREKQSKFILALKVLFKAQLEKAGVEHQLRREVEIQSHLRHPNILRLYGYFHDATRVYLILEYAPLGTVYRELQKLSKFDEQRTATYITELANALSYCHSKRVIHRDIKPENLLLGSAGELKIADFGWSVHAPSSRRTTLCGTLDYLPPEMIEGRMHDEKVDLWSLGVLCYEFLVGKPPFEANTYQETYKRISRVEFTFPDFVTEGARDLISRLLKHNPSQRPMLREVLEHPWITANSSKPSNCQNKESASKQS
Glycogen synthase kinase-3 beta (Homo sapiens), sequence (P49841 whole entry, looked up): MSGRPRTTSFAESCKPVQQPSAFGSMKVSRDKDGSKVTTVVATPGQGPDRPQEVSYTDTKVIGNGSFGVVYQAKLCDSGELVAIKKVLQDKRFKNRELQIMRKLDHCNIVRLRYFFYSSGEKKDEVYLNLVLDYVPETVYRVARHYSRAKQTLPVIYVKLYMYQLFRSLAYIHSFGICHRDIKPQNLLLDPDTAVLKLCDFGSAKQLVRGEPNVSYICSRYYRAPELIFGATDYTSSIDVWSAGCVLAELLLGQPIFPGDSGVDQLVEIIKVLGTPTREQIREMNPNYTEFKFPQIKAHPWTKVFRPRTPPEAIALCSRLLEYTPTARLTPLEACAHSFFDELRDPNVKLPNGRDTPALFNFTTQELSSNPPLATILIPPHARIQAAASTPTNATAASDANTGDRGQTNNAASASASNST
High affinity nerve growth factor receptor (Homo sapiens), sequence (P04629 33-796 limits assumed): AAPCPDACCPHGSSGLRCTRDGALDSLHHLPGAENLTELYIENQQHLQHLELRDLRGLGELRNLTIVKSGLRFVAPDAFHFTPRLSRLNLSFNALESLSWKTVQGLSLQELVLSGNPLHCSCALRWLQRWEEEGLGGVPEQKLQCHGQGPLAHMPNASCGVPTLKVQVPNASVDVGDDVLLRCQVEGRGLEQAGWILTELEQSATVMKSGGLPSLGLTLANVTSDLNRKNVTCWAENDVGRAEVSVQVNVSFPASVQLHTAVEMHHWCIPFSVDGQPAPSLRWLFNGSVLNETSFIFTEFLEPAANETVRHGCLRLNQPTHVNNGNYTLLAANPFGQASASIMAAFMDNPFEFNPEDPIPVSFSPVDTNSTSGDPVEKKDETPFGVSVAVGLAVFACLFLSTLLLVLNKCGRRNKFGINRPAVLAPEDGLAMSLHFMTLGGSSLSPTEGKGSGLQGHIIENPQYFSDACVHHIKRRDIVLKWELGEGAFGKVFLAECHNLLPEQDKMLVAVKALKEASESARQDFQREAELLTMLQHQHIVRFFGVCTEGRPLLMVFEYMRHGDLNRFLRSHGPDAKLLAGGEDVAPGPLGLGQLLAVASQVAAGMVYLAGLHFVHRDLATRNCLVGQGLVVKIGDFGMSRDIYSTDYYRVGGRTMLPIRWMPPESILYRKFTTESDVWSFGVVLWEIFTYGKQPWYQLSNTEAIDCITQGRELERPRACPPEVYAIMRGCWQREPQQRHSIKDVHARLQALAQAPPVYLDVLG
Proto-oncogene tyrosine-protein kinase receptor Ret (Homo sapiens), sequence (P07949 whole entry): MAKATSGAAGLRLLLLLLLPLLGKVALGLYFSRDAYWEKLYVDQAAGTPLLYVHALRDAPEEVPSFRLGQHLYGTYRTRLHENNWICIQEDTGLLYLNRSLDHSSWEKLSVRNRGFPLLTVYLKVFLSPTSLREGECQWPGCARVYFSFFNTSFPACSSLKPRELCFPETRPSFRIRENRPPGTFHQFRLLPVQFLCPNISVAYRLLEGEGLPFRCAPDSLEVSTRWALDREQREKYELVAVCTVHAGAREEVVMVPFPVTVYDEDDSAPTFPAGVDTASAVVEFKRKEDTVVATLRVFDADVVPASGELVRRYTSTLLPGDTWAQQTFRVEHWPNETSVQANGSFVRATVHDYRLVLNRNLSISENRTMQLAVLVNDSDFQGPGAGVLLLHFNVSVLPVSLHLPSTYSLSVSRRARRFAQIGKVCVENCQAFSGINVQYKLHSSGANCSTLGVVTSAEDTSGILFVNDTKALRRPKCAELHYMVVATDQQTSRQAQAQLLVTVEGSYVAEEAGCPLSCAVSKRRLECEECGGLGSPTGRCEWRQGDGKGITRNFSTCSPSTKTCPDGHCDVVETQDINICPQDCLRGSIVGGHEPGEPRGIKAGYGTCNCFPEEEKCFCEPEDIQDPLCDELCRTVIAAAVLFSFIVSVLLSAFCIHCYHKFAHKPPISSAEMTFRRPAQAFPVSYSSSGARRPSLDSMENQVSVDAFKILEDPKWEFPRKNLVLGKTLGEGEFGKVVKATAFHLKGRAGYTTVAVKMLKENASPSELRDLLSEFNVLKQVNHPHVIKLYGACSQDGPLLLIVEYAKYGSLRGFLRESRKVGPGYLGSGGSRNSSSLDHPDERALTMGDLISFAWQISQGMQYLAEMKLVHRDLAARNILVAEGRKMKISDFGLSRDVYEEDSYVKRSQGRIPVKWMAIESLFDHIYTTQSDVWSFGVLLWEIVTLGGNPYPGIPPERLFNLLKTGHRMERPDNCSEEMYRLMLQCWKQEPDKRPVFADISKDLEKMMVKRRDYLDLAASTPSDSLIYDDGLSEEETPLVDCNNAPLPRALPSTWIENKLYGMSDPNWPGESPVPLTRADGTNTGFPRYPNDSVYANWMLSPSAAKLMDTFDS
Mitogen-activated protein kinase 14 (Homo sapiens), sequence (Q16539 whole entry): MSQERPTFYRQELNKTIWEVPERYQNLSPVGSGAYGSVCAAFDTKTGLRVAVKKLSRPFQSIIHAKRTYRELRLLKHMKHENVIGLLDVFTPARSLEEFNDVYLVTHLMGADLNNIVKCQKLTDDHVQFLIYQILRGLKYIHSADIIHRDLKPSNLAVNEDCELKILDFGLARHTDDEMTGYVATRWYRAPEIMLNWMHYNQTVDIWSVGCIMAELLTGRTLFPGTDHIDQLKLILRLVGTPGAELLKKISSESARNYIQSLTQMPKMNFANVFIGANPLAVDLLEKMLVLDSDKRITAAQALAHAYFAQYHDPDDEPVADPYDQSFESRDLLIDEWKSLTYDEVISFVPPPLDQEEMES
RAF proto-oncogene serine/threonine-protein kinase (Homo sapiens), P04049 [Y340D,Y341D], sequence (P04049 whole entry Y340D/Y341D): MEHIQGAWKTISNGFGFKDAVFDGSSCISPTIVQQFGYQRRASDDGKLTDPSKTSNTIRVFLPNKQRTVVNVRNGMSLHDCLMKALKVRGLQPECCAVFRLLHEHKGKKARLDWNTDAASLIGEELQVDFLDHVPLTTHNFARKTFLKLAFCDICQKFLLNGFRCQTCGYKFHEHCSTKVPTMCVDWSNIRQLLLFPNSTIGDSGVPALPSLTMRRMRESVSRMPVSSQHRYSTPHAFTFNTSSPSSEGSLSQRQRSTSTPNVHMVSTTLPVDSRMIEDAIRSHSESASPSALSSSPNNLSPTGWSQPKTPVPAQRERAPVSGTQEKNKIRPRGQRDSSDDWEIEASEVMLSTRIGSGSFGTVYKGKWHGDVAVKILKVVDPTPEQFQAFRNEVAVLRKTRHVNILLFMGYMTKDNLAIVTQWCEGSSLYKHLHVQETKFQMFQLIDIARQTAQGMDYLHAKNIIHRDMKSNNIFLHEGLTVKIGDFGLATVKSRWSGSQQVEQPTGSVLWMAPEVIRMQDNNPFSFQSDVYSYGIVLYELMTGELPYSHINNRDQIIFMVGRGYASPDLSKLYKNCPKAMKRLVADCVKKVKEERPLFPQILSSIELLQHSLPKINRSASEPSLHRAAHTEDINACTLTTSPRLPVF

The compound `COc1ccc(/C=N/Nc2[nH]nc(C)c2C(=O)Nc2ccc(OC)cc2)cc1` had an IC50 against Aurora kinase A of 0.46 µM.

`COc1ccc(/C=N/Nc2[nH]nc(C)c2C(=O)OCc2ccccc2)cc1` registered an IC50 against Aurora kinase A of 5.25 µM.

The compound `COc1ccc(/C=N/Nc2[nH]nc(C)c2C(=O)NCc2cccc(NC(C)=O)c2)cc1` showed an IC50 on Aurora kinase A of 1.75 µM.

As to `CCOC(=O)c1c(C)n[nH]c1N/N=C/c1cccc2[nH]ccc12`, the inhibition in assay [1] stood at 50.3%. Besides, the IC50 against Aurora kinase A came to 13.7 µM.

For `COc1ccc(/C=N/Nc2[nH]nc(C)c2C(=O)NCCc2cccnc2)cc1`, it took 1.48 µM to reach half-maximal inhibition on Aurora kinase A (IC50).

As to `COc1ccc(/C=N/Nc2[nH]nc(C)c2C(=O)NCCc2cccc(OC)c2)cc1`, the IC50 against Aurora kinase A worked out at 2.9 µM.

On to `CCOC(=O)c1c(C)n[nH]c1N/N=C/c1ccc(F)cc1`, for which, in assay [1], the inhibition was 36.5%.

For `COc1ccc(/C=N/Nc2[nH]nc(C)c2C(=O)Nc2ccc(NC(C)=O)cc2)cc1`, on Aurora kinase A, the IC50 stood at 0.719 µM.

In turn, `COc1ccc(/C=N/Nc2[nH]nc(C)c2C(=O)NCc2cccc(OC)c2)cc1` came in with an IC50 against Aurora kinase A of 0.838 µM.

On Aurora kinase A, `COc1ccc(/C=N/Nc2[nH]nc(C)c2C(=O)Nc2cccc(OC)c2)cc1` had an IC50 of 0.449 µM.

For the compound `COc1ccc(/C=N/Nc2[nH]nc(C)c2C(=O)N(C)c2ccccc2)cc1`, at Aurora kinase A, the IC50 was greater than 50 µM.

As to `CCOC(=O)c1c(C)n[nH]c1N/N=C/c1ccc(OC)cc1`, the inhibition in assay [1] is 33.9%. The IC50 against Aurora kinase A came to 15.1 µM.

On Aurora kinase A, `COc1ccc(/C=N/Nc2[nH]nc(C)c2C(=O)NCCc2ccc(OC)cc2)cc1` yielded an IC50 of 1.58 µM.

For the compound `CCOC(=O)c1c(C)n[nH]c1N/N=C/c1ccccc1`, the inhibition in assay [1] was determined as 16.4%.

In the case of `COc1ccc(/C=N/Nc2[nH]nc(C)c2C(=O)Nc2ccc(OC)c(OC)c2)cc1`, half-maximal inhibition on Aurora kinase A (IC50) required 0.96 µM.

At Aurora kinase A, `COc1ccc(/C=N/Nc2[nH]nc(C)c2C(=O)NCCc2ccccc2)cc1` returned an IC50 of 1.35 µM.

At Aurora kinase A, `COc1ccc(/C=N/Nc2[nH]nc(C)c2C(=O)Nc2ccccc2OC)cc1` had an IC50 of 1.09 µM.

The compound `COc1ccc(/C=N/Nc2[nH]nc(C)c2C(=O)NCc2ccccc2)cc1` gave an IC50 against Aurora kinase A of 1.58 µM.

`CCOC(=O)c1c(C)n[nH]c1N/N=C/c1ccc2[nH]ccc2c1`: the inhibition in assay [1] was 50%. Further, inhibition on Aurora kinase A was half-maximal at 11.5 µM (IC50).

As to `COc1ccc(/C=N/Nc2[nH]nc(C)c2C(=O)Nc2ccccc2)cc1`, the IC50 against Aurora kinase A was 0.804 µM.

Consider `CCOC(=O)c1c(C)n[nH]c1N/N=C/c1ccc(N2CCN(C)CC2)cc1`, for which the inhibition in [1] worked out at 41%.

Take `CCOC(=O)c1c(C)n[nH]c1N/N=C/c1ccc(-c2ccccc2)cc1`: in [1], the inhibition was found to be 27.5%.

For the compound `COc1ccc(/C=N/Nc2[nH]nc(C)c2C(=O)Nc2cccc(NC(C)=O)c2)cc1`, the Activity entry in [2] and in assay [3] was “Dose-dependent effect” each time. Also, the inhibition in assay [4] amounted to 17%; in assay [5], 13%; in assay [6], 1%; in assay [7], 31%; in assay [8], 91%; in [9], 36%. Further, the inhibition in assay [10] worked out at 45%; in assay [11] it was 48%; in assay [12], 21%; in assay [13], 8%; in assay [14], 51%; in [15] it was 26%. For the same compound, the inhibition in assay [16] is 27%; in assay [17] it was 48%; in [18], -6%; in assay [19] it was 11%; in assay [20], -8%; in assay [21], 56%. Besides, the inhibition is 61% in assay [22]; 19% in assay [23]; 19% in assay [24]; 66% in assay [25]; 11% in assay [26]; -1% in assay [27]. The inhibition in assay [28] is 76%; in [29] it was 33%; in [30] it was 4%; in assay [31], -3%; in assay [32], 32%; in [33], 17%.

With `COc1ccc(/C=N/Nc2[nH]nc(C)c2C(=O)NCCc2c[nH]c3ccccc23)cc1`, it took 1.07 µM to reach half-maximal inhibition against Aurora kinase A (IC50).

Take `CCOC(=O)c1c(C)n[nH]c1N/N=C(\C)c1ccc(OC)cc1`: the inhibition in assay [1] came to 18.2%.

Take `COc1ccc(/C=N/Nc2[nH]nc(C)c2C(=O)NCCCc2ccccc2)cc1`: on Aurora kinase A, the IC50 was determined as 1.94 µM.

`COc1ccc(/C=N/Nc2[nH]nc(C)c2C(=O)NCCc2c[nH]cn2)cc1`: on Aurora kinase A, the IC50 stood at 1.94 µM.

In turn, `COc1ccc(/C=N/Nc2[nH]nc(C)c2C(=O)N(C)Cc2ccccc2)cc1` displayed an IC50 at Aurora kinase A greater than 50 µM.

On Aurora kinase A, `COc1ccc(/C=N/Nc2[nH]nc(C)c2C(=O)Nc2ccc(F)cc2)cc1` displayed an IC50 of 1.45 µM.

Turning to `CCOC(=O)c1c(C)n[nH]c1N/N=C/Cc1ccccc1`, the inhibition in [1] was determined as 3.6%.

Compound `COc1ccc(/C=N/Nc2[nH]nc(C)c2C(=O)Nc2ccc(N(C)C)cc2)cc1` displayed an IC50 against Aurora kinase A of 1.57 µM. That is a single-digit micromolar value.

Regarding `COc1ccc(/C=N/Nc2[nH]nc(C)c2C(=O)NCc2ccc(OC)cc2)cc1`, the IC50 at Aurora kinase A turned out to be 1.62 µM.

Usually IC50 stands for the point on the concentration scale where inhibition reaches its midpoint. Low values mean higher potency, high ones lower potency. A word on the inhibition: it is the drop in the measured response relative to a control, in per cent.

Source of the values: ChEMBL document CHEMBL1140919, “Structure-based drug design of novel Aurora kinase A inhibitors: structural basis for potency and specificity” (J Med Chem, 2009).
